How the values were obtained:
[1] = molecular target: 5-hydroxytryptamine receptor 6 (Homo sapiens, UniProt P50406); assay: Binding affinity against human 5-hydroxytryptamine 6 receptor
[2] = Plasma Clearance measured at steady-state following iv infusion at 0.6 mg/kg/h in rats; assay type: ADME, organism-based; set-up: route intravenous; settings: rat, 0.6 mg/kg/h infusion
[3] = species on record: Rattus norvegicus; assay: Blood: Brain distribution ratio is determined in rat; assay type: ADME, organism-based
How it was run: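 Rats received iv infusion for 8 h, and the brain:blood ratio was taken at steady state.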

[4] = Bioavailability in rat (dose 10 mg/kg in 10% Encapsin and 2% DMSO p.o.); settings: in vivo, po

Chain of 5-hydroxytryptamine receptor 6 (P50406 whole entry, the tested form may be a part): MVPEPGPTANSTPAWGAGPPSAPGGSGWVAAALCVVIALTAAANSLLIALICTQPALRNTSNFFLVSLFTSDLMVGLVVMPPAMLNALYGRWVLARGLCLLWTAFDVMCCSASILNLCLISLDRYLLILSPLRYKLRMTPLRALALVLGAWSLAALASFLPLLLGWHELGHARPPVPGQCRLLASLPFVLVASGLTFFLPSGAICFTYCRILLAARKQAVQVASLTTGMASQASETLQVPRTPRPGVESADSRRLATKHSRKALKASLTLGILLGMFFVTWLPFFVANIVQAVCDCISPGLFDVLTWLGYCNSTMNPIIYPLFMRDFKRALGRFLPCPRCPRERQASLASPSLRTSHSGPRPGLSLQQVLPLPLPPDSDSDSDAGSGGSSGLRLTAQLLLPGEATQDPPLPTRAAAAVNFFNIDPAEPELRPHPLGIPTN

| SMILES | Ki [1] [nM] | also measured |
| --- | --- | --- |
| COc1ccc(S(=O)(=O)Nc2cc(Br)cc(Br)c2Br)cc1N1CCNCC1 | 2.51 | – |
| COc1ccc(S(=O)(=O)Nc2cc(Br)cc(Cl)c2Cl)cc1N1CCNCC1 | 3.98 | – |
| COc1ccc(S(=O)(=O)Nc2cccc(Br)c2)cc1N1CCNCC1 | 1.26 | – |
| COc1ccc(S(=O)(=O)Nc2ccc(Cl)c(Cl)c2)cc1N1CCNCC1 | 2.51 | – |
| COc1ccc(S(=O)(=O)Nc2cc(Cl)c(Cl)cc2Cl)cc1N1CCNCC1 | 5.01 | – |
| COc1ccc(S(=O)(=O)N2CCc3c(Cl)ccc(Cl)c3C2)cc1N1CCNCC1 | – | clearance [2]: 76 mL/min/kg |
| COc1ccc(S(=O)(=O)Nc2ccc(Cl)cc2C(F)(F)F)cc1N1CCNCC1 | 25.1 | – |
| COc1ccc(S(=O)(=O)Nc2cc(F)cc(F)c2Cl)cc1N1CCNCC1 | 31.6 | – |
| COc1ccc(S(=O)(=O)N2CCCc3cc(Br)ccc32)cc1N1CCNCC1 | 3.16 | – |
| COc1ccc(S(=O)(=O)Nc2cc(Cl)cc(Cl)c2Br)cc1N1CCNCC1 | 3.16 | – |
| COc1ccc(S(=O)(=O)Nc2ccccc2Br)cc1N1CCNCC1 | 1.58 | clearance [2]: 60 mL/min/kg; Distribution ratio [3]: 0.24 |
| COc1ccc(S(=O)(=O)N2CCc3cc(C)c(C(F)(F)F)cc32)cc1N1CCNCC1 | 3.98 | clearance [2]: 73 mL/min/kg; Distribution ratio [3]: 0.41 |
| COc1cc(Cl)c(C)cc1NS(=O)(=O)c1ccc(OC)c(N2CCNCC2)c1 | 2 | – |
| COc1ccc(NS(=O)(=O)c2sc3ccc(Cl)cc3c2C)cc1N1CCNCC1 | – | clearance [2]: 8 mL/min/kg; bioavailability [4]: 82% |
| COc1ccc(S(=O)(=O)Nc2ccc(C)cc2Br)cc1N1CCNCC1 | 7.94 | – |
| COc1ccc(S(=O)(=O)Nc2cc(Br)cc(Br)c2Cl)cc1N1CCNCC1 | 2.51 | – |
| COc1ccc(S(=O)(=O)Nc2cc([N+](=O)[O-])ccc2C)cc1N1CCNCC1 | 20 | – |
| COc1ccc(S(=O)(=O)N2CCc3cc(I)ccc32)cc1N1CCNCC1 | 3.98 | – |
| COc1ccc(S(=O)(=O)N2CCc3cccc(Cl)c3C2)cc1N1CCNCC1 | – | clearance [2]: 83 mL/min/kg |

Source: ChEMBL document CHEMBL1134050, “Phenyl benzenesulfonamides are novel and selective 5-HT6 antagonists: identification of N-(2,5-dibromo-3-fluorophenyl)-4-methoxy-3-piperazin-1-ylbenzenesulfonamide (SB-357134)” (Bioorg Med Chem Lett, 2001)
